{
  "source": "ChEMBL document CHEMBL1138795",
  "about": "“Inhibition of nucleoside transport by new analogues of 4-nitrobenzylthioinosine: replacement of the ribose moiety by substituted benzyl groups” (J Med Chem, 2004)",
  "data": [
    {"molecular_target": "T1, Equilibrative nucleoside transporter 1 (Homo sapiens, UniProt Q99808)", "T1 sequence (Q99808 whole entry)": "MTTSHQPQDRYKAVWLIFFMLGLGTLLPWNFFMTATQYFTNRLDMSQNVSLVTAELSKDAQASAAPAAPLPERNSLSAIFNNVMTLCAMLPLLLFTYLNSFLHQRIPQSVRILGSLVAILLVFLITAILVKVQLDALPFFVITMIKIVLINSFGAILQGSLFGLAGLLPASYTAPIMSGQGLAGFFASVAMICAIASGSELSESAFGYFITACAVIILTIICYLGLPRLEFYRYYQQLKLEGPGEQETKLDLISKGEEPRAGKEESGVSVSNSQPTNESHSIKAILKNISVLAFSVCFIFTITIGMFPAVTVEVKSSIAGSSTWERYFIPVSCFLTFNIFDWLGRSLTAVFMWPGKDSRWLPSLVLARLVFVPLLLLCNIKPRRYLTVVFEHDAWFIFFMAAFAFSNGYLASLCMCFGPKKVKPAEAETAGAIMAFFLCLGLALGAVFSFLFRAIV", "test": "Inhibition of [3H]NBTI binding to nucleoside transport protein of human erythrocyte membrane", "outline": "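Equilibrium displacement of [3H]NBTI (KD 0.59 nM) from human erythrocyte ghost membranes at 25 °C. Membranes prepared by hypotonic lysis in Tris-HCl/MgCl2 pH 8.0 and resuspended in 50 mM Tris-HCl pH 7.4. Compounds giving ≥50% inhibition at 10 μM were run over a concentration range. IC50 values were converted to Ki, n = 3, reported with SEM.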", "units": {"Ki": "nM"}, "values": [
      {"smiles": "COc1cccc(-c2ccccc2Cn2cnc3c(SCc4ccc([N+](=O)[O-])cc4)ncnc32)c1", "Ki": 221},
      {"smiles": "O=[N+]([O-])c1ccc(CSc2ncnc3c2ncn3Cc2ccccc2-c2ccc(C(F)(F)F)cc2)cc1", "Ki": 39},
      {"smiles": "O=[N+]([O-])c1ccc(CSc2ncnc3c2ncn3Cc2ccc(F)cc2F)cc1", "Ki": 4880},
      {"smiles": "O=[N+]([O-])c1ccc(CSc2ncnc3c2ncn3Cc2ccc(F)c(F)c2)cc1", "Ki": 653},
      {"smiles": "COc1ccc(Cn2cnc3c(SCc4ccc([N+](=O)[O-])cc4)ncnc32)cc1", "Ki": 563},
      {"smiles": "Cc1ccccc1-c1ccccc1Cn1cnc2c(SCc3ccc([N+](=O)[O-])cc3)ncnc21", "Ki": 126},
      {"smiles": "O=[N+]([O-])c1ccc(CSc2ncnc3c2ncn3Cc2ccc(F)cc2)cc1", "Ki": 3340},
      {"smiles": "O=[N+]([O-])c1ccc(CSc2ncnc3c2ncn3Cc2ccccc2-c2cccc(O)c2)cc1", "Ki": 196},
      {"smiles": "COc1cccc(Cn2cnc3c(SCc4ccc([N+](=O)[O-])cc4)ncnc32)c1", "Ki": 264},
      {"smiles": "O=[N+]([O-])c1ccc(CSc2ncnc3c2ncn3Cc2cc(F)cc(F)c2)cc1", "Ki": 1540},
      {"smiles": "Nc1ccccc1Cn1cnc2c(SCc3ccc([N+](=O)[O-])cc3)ncnc21", "Ki": 124},
      {"smiles": "O=[N+]([O-])c1ccc(CSc2ncnc3c2ncn3Cc2ccccc2-c2ccccc2F)cc1", "Ki": 111},
      {"smiles": "O=[N+]([O-])c1ccc(CSc2ncnc3c2ncn3Cc2cc(F)ccc2F)cc1", "Ki": 1640},
      {"smiles": "COc1ccccc1-c1ccccc1Cn1cnc2c(SCc3ccc([N+](=O)[O-])cc3)ncnc21", "Ki": 225},
      {"smiles": "O=[N+]([O-])c1ccc(CSc2ncnc3c2ncn3Cc2ccc([N+](=O)[O-])cc2)cc1", "Ki": 200},
      {"smiles": "O=[N+]([O-])c1ccc(CSc2ncnc3c2ncn3Cc2ccccc2-c2cccc(C(F)(F)F)c2)cc1", "Ki": 86},
      {"smiles": "O=[N+]([O-])c1ccc(CSc2ncnc3c2ncn3Cc2ccccc2-c2ccsc2)cc1", "Ki": 89},
      {"smiles": "O=[N+]([O-])c1ccc(CSc2ncnc3c2ncn3CCCc2ccccc2)cc1", "Ki": 488},
      {"smiles": "O=[N+]([O-])c1ccc(CSc2ncnc3c2ncn3Cc2ccc(Cl)cc2)cc1", "Ki": 236},
      {"smiles": "O=[N+]([O-])c1ccc(CSc2ncnc3c2ncn3Cc2ccccc2-c2ccccc2O)cc1", "Ki": 196},
      {"smiles": "COc1ccccc1Cn1cnc2c(SCc3ccc([N+](=O)[O-])cc3)ncnc21", "Ki": 110},
      {"smiles": "O=[N+]([O-])c1ccc(CSc2ncnc3c2ncn3Cc2ccccc2-c2ccc(F)cc2)cc1", "Ki": 93},
      {"smiles": "Cc1ccc(Cn2cnc3c(SCc4ccc([N+](=O)[O-])cc4)ncnc32)cc1", "Ki": 711},
      {"smiles": "O=[N+]([O-])c1ccc(CSc2ncnc3c2ncn3Cc2cccc(O)c2)cc1", "Ki": 153},
      {"smiles": "O=[N+]([O-])c1ccc(CSc2ncnc3c2ncn3Cc2ccccc2-c2ccc(O)cc2)cc1", "Ki": 154},
      {"smiles": "O=[N+]([O-])c1ccc(CSc2ncnc3c2ncn3Cc2cccc(Cl)c2)cc1", "Ki": 212},
      {"smiles": "CC(C)(C)OC(=O)Nc1ccccc1Cn1cnc2c(SCc3ccc([N+](=O)[O-])cc3)ncnc21", "Ki": 422},
      {"smiles": "COc1ccc(-c2ccccc2Cn2cnc3c(SCc4ccc([N+](=O)[O-])cc4)ncnc32)cc1", "Ki": 104},
      {"smiles": "O=[N+]([O-])c1ccc(CSc2ncnc3c2ncn3Cc2ccccc2-c2cccs2)cc1", "Ki": 129},
      {"smiles": "O=[N+]([O-])c1ccc(CSc2ncnc3c2ncn3CCc2ccccc2)cc1", "Ki": 2200},
      {"smiles": "O=[N+]([O-])c1ccc(CSc2ncnc3c2ncn3Cc2ccc(I)cc2)cc1", "Ki": 130},
      {"smiles": "O=[N+]([O-])c1ccc(CSc2ncnc3c2ncn3Cc2cccnc2)cc1", "Ki": 2710},
      {"smiles": "O=[N+]([O-])c1ccc(CSc2ncnc3c2ncn3Cc2cccc(C(F)(F)F)c2)cc1", "Ki": 2170},
      {"smiles": "O=[N+]([O-])c1ccc(CSc2ncnc3c2ncn3Cc2cccc(F)c2)cc1", "Ki": 361},
      {"smiles": "O=[N+]([O-])c1ccc(CSc2ncnc3c2ncn3Cc2ccccc2O)cc1", "Ki": 39},
      {"smiles": "O=[N+]([O-])c1ccc(CSc2ncnc3c2ncn3Cc2ccncc2)cc1", "Ki": 2170},
      {"smiles": "O=[N+]([O-])c1ccc(CSc2ncnc3c2ncn3Cc2ccccc2-c2ccccc2)cc1", "Ki": 281}
    ]},
    {"molecular_target": "T2, Equilibrative nucleoside transporter 1 (Homo sapiens) (UniProt Q99808)", "T2 sequence (whole entry)": "T1 sequence (Q99808 whole entry)", "test": "Displacement of [3H]NBTI from human erythrocyte membrane at 10 uM", "outline": "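Human erythrocyte ghost membranes (whole blood lysed in 10 mM MgCl2/10 mM Tris-HCl pH 8.0, repeated water washes, resuspended in 50 mM Tris-HCl pH 7.4, stored −80 °C) incubated to equilibrium at 25 °C with [3H]NBTI (KD 0.59 nM). Test compound at a single 10 μM concentration. Result expressed as percent displacement of specific radioligand binding.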", "units": {"Binding activity": "%"}, "values": [
      {"smiles": "O=[N+]([O-])c1ccc(CSc2ncnc3c2ncn3Cc2cccc(F)c2F)cc1", "Binding activity": 32},
      {"smiles": "O=[N+]([O-])c1ccc(CSc2ncnc3c2ncn3Cc2c(Cl)cccc2Cl)cc1", "Binding activity": 6},
      {"smiles": "O=[N+]([O-])c1ccc(CSc2ncnc3c2ncn3Cc2ccccc2Cl)cc1", "Binding activity": 44},
      {"smiles": "O=[N+]([O-])c1ccc(CSc2ncnc3c2ncn3Cc2ccccn2)cc1", "Binding activity": 42},
      {"smiles": "O=[N+]([O-])c1ccc(CSc2ncnc3c2ncn3Cc2ccc(OC(F)(F)F)cc2)cc1", "Binding activity": 24},
      {"smiles": "O=[N+]([O-])c1ccc(CSc2ncnc3c2ncn3Cc2ccc(Cl)c(Cl)c2)cc1", "Binding activity": 34},
      {"smiles": "O=[N+]([O-])c1ccc(CSc2ncnc3c2ncn3Cc2c(F)cccc2F)cc1", "Binding activity": 32},
      {"smiles": "O=[N+]([O-])c1ccc(CSc2ncnc3c2ncn3Cc2ccccc2F)cc1", "Binding activity": 38},
      {"smiles": "COc1cc(Cn2cnc3c(SCc4ccc([N+](=O)[O-])cc4)ncnc32)cc(OC)c1", "Binding activity": 47}
    ]}
  ]
}
